In the library only some 2.6% were active in any assay of this set; here they are far more common.
esBAF inh: SWI/SNF esBAF complex inhibition; mouse ES cells, Bmi1-luciferase knock-in reporter, 24 h; 100% = twice the neutral-well signal; reporter increase, % at 12.5 µM; hit rate 2% among 350,000; AID 602393; in the data active = activation above about 40%;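 note: 0% = median of the plate's neutral control wells and 100% = double that signal; a rise in the Bmi1 reporter signal indicates esBAF inhibition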
Xi reactivation: activators of X-chromosome reactivation in mouse fibroblasts. XiGFP mouse fibroblasts, % GFP-positive cells imaging, 3 d; cells co-treated with 5-aza-dC sensitizer; scaled so ellipticine positive control = 100%. activation, % at 7.58 µM. hit rate 0.055% among 360,000. AID 743238;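 active = mean normalized replicate activation at least 10% and every replicate at or above 10%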;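 note: 0% = median of on-plate neutral control wells and 100% = ellipticine 6 µM median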
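System: 68-5-11 XiGFP fibroblast line; Timing: 3 days compound exposure; Compound dosing: one concentration, pinned; Benchmarks: positive control ellipticine, 6 µM final; Buffer or medium: DMEM containing 5-aza-dC.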
Wnt act: activators of Wnt/beta-catenin signaling; Wnt/beta-catenin reporter cell assay, activator, plate reader; activation, % at 9.35 µM; hit rate 1.2% among 300,000; in the data active = activation above about 30%, passing the limit was not always enough;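 note: 0% = neutral control wells and 100% = positive control wells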
Vif inh: blocks HIV Vif function | AID 602346 | hit rate 0.35% among 340,000 | HEK293T cells, Vif self-association by quenched fluorescence, imaging, 24 h | inhibition, % at 7.49 µM; in the data active = inhibition above about 50%, passing the limit was not always enough
MITF TRPM1 HTS: activators of MITF-driven TRPM1 promoter activity in SK-MEL-5 cells; SK-MEL-5 TRPM1-promoter luciferase, 24 h; % of positive control, neutral wells = 0; activation, % at 12.5 µM; hit rate 0.75% among 300,000;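 active = mean activation of at least 80% with every replicate also reaching 80%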;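 note: 0% = neutral control wells and 100% = parthenolide positive control wells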
Active calls of the source: *.

O=C(O)c1ccc(N=Nc2c(O)[nH]c3ccc(Br)cc23)cc1 was read as esBAF inh 80*, Xi reactivation 0, Wnt act 19, Vif inh 5 and MITF TRPM1 HTS 46.
Cc1ccc2nc(NC(=S)NC(=O)c3cccs3)sc2c1 was read as esBAF inh 51*, Vif inh 0 and MITF TRPM1 HTS 21.
CC(=O)Nc1ccc2c(c1)CC(=O)N(C)C[C@H](C)[C@@H](CN(C)C(C)=O)O2 was read as Xi reactivation 0.
For CCCc1ccc(OCc2ccc(C(=O)OC)o2)c(OC)c1 the results were esBAF inh 43*, Wnt act 19, Vif inh -8 and MITF TRPM1 HTS 34.
For O=C(c1cccs1)N1CCN=C1SCc1ccc(F)cc1 the results were Wnt act 37*, Vif inh -2 and MITF TRPM1 HTS 9.
For Cc1ccc(-c2nc(Nc3ccccc3)n[nH]2)cc1 the results were Wnt act 45*, Vif inh 3 and MITF TRPM1 HTS 40.
For CC(C)NC(=O)c1cc(-c2ccc(Br)cc2)on1 the results were esBAF inh 32, Vif inh -5 and MITF TRPM1 HTS 111*.
Screening COc1cccc2sc(N3CCN(C(=O)c4cccs4)CC3)nc12 returned Xi reactivation 0, Wnt act 1, Vif inh -7 and MITF TRPM1 HTS -2.
Screening COc1ccc2oc(-c3ccc(C)c(NC(=O)c4ccc(N5CCOCC5)c([N+](=O)[O-])c4)c3)nc2c1 returned esBAF inh 4, Vif inh 73* and MITF TRPM1 HTS 20.
For O=C(c1cc(-c2ccc(Cl)cc2Cl)on1)N1CCCCCC1 the results were esBAF inh -8, Xi reactivation 0, Wnt act 33*, Vif inh -15 and MITF TRPM1 HTS 42.
Screening O=C(OCC(=O)c1ccc[nH]1)C1=COCCO1 returned esBAF inh 1, Xi reactivation -1, Wnt act -1, Vif inh 5 and MITF TRPM1 HTS 5.
C[C@H](CO)N1C[C@H](C)[C@@H](CN(C)Cc2ccc(C(=O)O)cc2)OCc2cn(nn2)CCCC1=O was read as Xi reactivation -1.
For Fc1ccc(-c2ccc3nccn3c2)cc1Cl the results were esBAF inh 9, Xi reactivation 0, Wnt act -1 and Vif inh -2.
For O=S(=O)(Cc1cc(-c2ccccc2Cl)no1)c1ccccc1 the results were esBAF inh 53*, Xi reactivation 0, Wnt act -2, Vif inh 9 and MITF TRPM1 HTS 90*.
`CC(C)NCCOc1cccc(Br)c1` gave esBAF inh -1, Wnt act -1, Vif inh 56* and MITF TRPM1 HTS -3.
COc1ccc2c3c([nH]c2c1)[C@H](CO)N(Cc1nccs1)CC31CN(C(=O)C2CCCC2)C1 was read as Xi reactivation 0.
Screening CCOc1ccc(C(=O)COC(=O)c2cccc(-n3cnnn3)c2)cc1 returned esBAF inh 74*, Xi reactivation 0, Wnt act 15, Vif inh -9 and MITF TRPM1 HTS 39.
COc1cccc(NC(=O)NC2CCCCCCC2)c1 was read as esBAF inh 39, Xi reactivation 0, Wnt act 13, Vif inh -6 and MITF TRPM1 HTS 89*.
`CCCNC(=O)C[C@@H]1CC[C@H]2[C@@H](COC[C@@H](O)CN2C(=O)Nc2cccc(Cl)c2)O1` gave esBAF inh 6 and Xi reactivation 1.
Screening COc1ccc(CN(C)Cc2nc(Cc3ccccc3Cl)no2)cc1OC returned esBAF inh -1, Xi reactivation 33*, Wnt act 2, Vif inh -1 and MITF TRPM1 HTS -11.
Cc1ccc(S(=O)(=O)N(C)C[C@@H]2Oc3ccc(NC(=O)CCCCCC(=O)Nc4ccccc4N)cc3CC(=O)N([C@H](C)CO)C[C@H]2C)cc1 was read as esBAF inh 3 and Xi reactivation 0.
`CC(=O)Nc1ccc2c(c1)ncn2C` gave Wnt act -4 and Vif inh -2.

Source: PubChem (Broad Institute)
